Among the data in ChEMBL document CHEMBL1177839, “Synthesis and preliminary biological evaluation of novel taspine derivatives as anticancer agents” (Eur J Med Chem, 2010) are IC50 values, retold here.

Assay [1] is described as follows: Antiproliferative activity against human ECV304 cells after 48 hrs by MTT assay. The class given is cell-based. Conditions: ECV-304, 48 h. The essentials:
(§1)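 Cells in exponential growth harvested and seeded at 1 ×10⁴ cells/well, incubated 24 h at 37 °C, then exposed to a range of compound concentrations for 48 h. Viability read by MTT; IC₅₀ derived from dose-dependent growth inhibition.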

Another assay relates to A-375. In words: Antiproliferative activity against human A375 cells after 48 hrs by MTT assay. It counts as functional, cell-based. The note with it: A-375, 48 h.
A further assay relates to PANC-1. In words: Antiproliferative activity against human PANC1 cells after 48 hrs by MTT assay. It counts as functional, cell-based. Conditions: PANC-1, 48 h.
Another assay relates to SMMC-7721. In words: Antiproliferative activity against human SMMC7721 cells after 48 hrs by MTT assay. The class given is functional, cell-based. The note with it: SMMC-7721, 48 h.
In a further assay the test system is A549. Kind of assay: Antiproliferative activity against human A549 cells after 48 hrs by MTT assay. The class given is functional, cell-based. Conditions: A549, 48 h. The essentials: as §1
Another assay has as its system HeLa. In words: Antiproliferative activity against human HeLa cells after 48 hrs by MTT assay. It counts as functional, cell-based.
In a further assay the test system is Caco-2. In words: Antiproliferative activity against human Caco-2 cells after 48 hrs by MTT assay. The class given is functional, cell-based. Conditions: Caco-2, 48 h. The essentials:
as §1

A further assay concerns MCF7. In words: Antiproliferative activity against human MCF7 cells after 48 hrs by MTT assay. It counts as functional, cell-based. Conditions: MCF7, 48 h.
The next assay has as its system HT-29. In words: Antiproliferative activity against human HT-29 cells after 48 hrs by MTT assay. The class given is functional, cell-based. The note with it: HT-29, 48 h.
A further assay concerns HEK293. Kind of assay: Antiproliferative activity against human HEK293 cells overexpressing EGFR after 48 hrs by MTT assay. It counts as cell-based. The note with it: HEK293, 48 h. The essentials: as §1
A further assay relates to A-431. Kind of assay: Antiproliferative activity against human A431 cells abnormally expressing EGFR after 48 hrs by MTT assay. The class given is functional, cell-based. The note with it: A-431, 48 h. A digest of the protocol: as §1

On to `CNC(=O)c1ccc(OC)c(OCCN(C)C)c1-c1c(C(=O)NC)ccc(OC)c1OCC(=O)Nc1ccc(F)c(Cl)c1`, for which the 50% inhibitory concentration (IC50) in assay [1] came out at 57.2 µM; with A-375, 242 µM; in the assay on PANC-1, 159 µM; in the assay with SMMC-7721 it was 124 µM; in the assay with A549 it was 241 µM; with HeLa, 117 µM. Also, the concentration for half-maximal inhibition (IC50) in the assay with Caco-2 is 167 µM; in the assay on MCF7 it was 123 µM; in the assay with HT-29, 133 µM.
As for `CNC(=O)c1ccc(OC)c(O)c1-c1c(C(=O)NC)ccc(OC)c1OCC(=O)Nc1ccc(F)c(Cl)c1`, the IC50 in assay [1] turned out to be 72.2 µM; with A-375, 217 µM; in the assay on PANC-1, 191 µM; in the assay with SMMC-7721 it was 109 µM; in the assay with A549, 73.5 µM; with HeLa, 53.4 µM. For the same compound, the results for the IC50 with Caco-2, in the assay with MCF7 and with HT-29 were 20.3 µM, 109 µM and 214 µM, respectively.
Consider `CNC(=O)c1ccc(OC)c(O)c1-c1c(C(=O)NC)ccc(OC)c1OCCN1CCOCC1`, for which the 50% inhibitory concentration (IC50) in assay [1] was found to be 1360 µM; with A-375 it was 174 µM; with HEK293 it was 116 µM; in the assay with PANC-1 it was 166 µM; with SMMC-7721, 78.2 µM; in the assay on A549, 259 µM. In addition, the IC50 turned out to be 415 µM with HeLa; 75.9 µM in the assay on A-431; 75.9 µM in the assay with Caco-2; 83.7 µM in the assay with MCF7; 122 µM in the assay with HT-29.
Regarding `COC(=O)c1cc(OC(=O)c2ccc(OC)c(O)c2)c(OC)cc1CCN1CCOCC1`, the IC50 in assay [1] was 2.67 µM; in the assay on A549 it was 158 µM; in the assay on Caco-2, 52.5 µM.
Take `CNC(=O)c1ccc(OC)c(OCCN2CCNCC2)c1-c1c(C(=O)NC)ccc(OC)c1OCC(=O)Nc1ccc(F)c(Cl)c1`: the values for the IC50 in the assay with SMMC-7721 and in the assay on HT-29 were 126 µM and 47.2 µM, respectively.
For the compound `CNC(=O)c1ccc(OC)c(O)c1-c1c(C(=O)NC)ccc(OC)c1O`, the half-maximal inhibitory concentration (IC50) in [1] was determined as 113 µM; with A-375, 106 µM; in the assay on HEK293, 88 µM; in the assay with PANC-1 it was 217 µM; with SMMC-7721, 95.7 µM; in the assay on A549 it was 64.7 µM. In addition, the IC50 with HeLa came to 97.6 µM; in the assay with A-431, 104 µM; with Caco-2, 104 µM; in the assay with HT-29, 200 µM.
Turning to `COC(=O)c1cc(OC(=O)c2ccc(OC)c(O)c2)c(OC)cc1CCNc1ccc(F)c(Cl)c1`, the half-maximal inhibitory concentration (IC50) in assay [1] worked out at 61 µM; with A549, 180 µM.
For the compound `COC(=O)c1cc(OC(=O)c2cc(O)c(OC)cc2CCN(C)C)ccc1OC`, the results for the half-maximal inhibitory concentration (IC50) in the assay on A549 and in the assay on Caco-2 were 111 µM and 3100 µM, respectively.
Turning to `COc1ccc2c(=O)oc3c(OC)cc(CCN(C)C)c4c(=O)oc1c2c34` [TASPINE], the IC50 is 22.3 µM in assay [1]; 16 µM in the assay with HEK293; 4.18 µM in the assay on A549; 11.2 µM with A-431; 153 µM with Caco-2.
For the compound `COC(=O)c1cc(OC(=O)c2ccc(OC)c(O)c2)c(OC)cc1CCN(C)C`, the IC50 amounted to 453 µM with A549 and 110 µM in the assay on Caco-2.
Regarding `CNC(=O)c1ccc(OC)c(OCCN2CCOCC2)c1-c1c(C(=O)NC)ccc(OC)c1OCC(=O)Nc1ccc(F)c(Cl)c1`, the IC50 in the assay with A-375 turned out to be 25.1 µM; in the assay on PANC-1, 110 µM; in the assay with SMMC-7721, 194 µM; in the assay with A549, 194 µM; in the assay on HeLa it was 100 µM; with Caco-2, 3310 µM. The half-maximal inhibitory concentration (IC50) in the assay on MCF7 worked out at 60.4 µM; in the assay with HT-29, 44.7 µM.
